Several values for one entry are separate records, joined by “and”; a condition that tells them apart may be missing. Identical values can stand only once.
Tested on: Fibroblast
Experiment: Multiplex assay against human fibroblast
Format: toxicity, cell-based
Settings: number of replicates 2
How it was run: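 At seeding, live cells were stained with Hoechst33342, BioTracker Green Microtubule Cytoskeleton Dye, MitoTracker Red and Annexin V Alexa Fluor 680. After compound addition they were imaged on a CQ1 microscope at 37°C and 5% CO2, and CellPathfinder machine-learning gating sorted them into Hoechst high-intensity objects or normal cells, with normal cells further split into healthy, pyknosed or fragmented nuclei and pyknosed cells into mitotic or apoptotic. Tubulin, mitochondrial-mass and membrane-permeability phenotypes are given as per cents of cells with healthy nuclei.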

[1] = 12 h, 1 µM, compound concentration 1 uM
[2] = 12 h, 10 µM, compound concentration 10 uM
[3] = 24 h, 1 µM, compound concentration 1 uM
[4] = 24 h, 10 µM, compound concentration 10 uM
[5] = 48 h, 1 µM, compound concentration 1 uM
[6] = 48 h, 10 µM, compound concentration 10 uM

SMILES: NC(=O)c1ccc(-c2nc(-c3ccc4c(c3)OCCO4)c(-c3ccccn3)[nH]2)cc1
- Population Apoptotic (%) [1]: 31% and 28%
- Population Fragmented Nuclei (%) [1]: 5%
- Population Healthy Nuclei (%) [1]: 81% and 72%
- Population Hoechst High Intensity Objects (%) [1]: 0%
- Population Membrane Permeable-Phenotype (%) [1]: 8% and 4%
- Population Mitochondria Different-Phenotype (%) [1]: 0% and 2%
- Population Mitotic Cells (%) [1]: 68% and 71%
- Population Normal (%) [1]: 100%
- Population Pyknosed Nuclei (%) [1]: 13% and 22%
- Population Tubulin-Different-Phenotype (%) [1]: 15% and 6%
- Total Cell Count [1]: 265 and 208
- Population Apoptotic (%) [2]: 26% and 17%
- Population Fragmented Nuclei (%) [2]: 10% and 18%
- Population Healthy Nuclei (%) [2]: 57% and 67%
- Population Hoechst High Intensity Objects (%) [2]: 0%
- Population Membrane Permeable-Phenotype (%) [2]: 1% and 3%
- Population Mitochondria Different-Phenotype (%) [2]: 0% and 1%
- Population Mitotic Cells (%) [2]: 73% and 82%
- Population Normal (%) [2]: 100%
- Population Pyknosed Nuclei (%) [2]: 32% and 13%
- Total Cell Count [2]: 187 and 209
- Population Apoptotic (%) [3]: 50% and 53%
- Population Fragmented Nuclei (%) [3]: 9% and 11%
- Population Healthy Nuclei (%) [3]: 83% and 67%
- Population Hoechst High Intensity Objects (%) [3]: 0%
- Population Membrane Permeable-Phenotype (%) [3]: 4% and 2%
- Population Mitochondria Different-Phenotype (%) [3]: 0%
- Population Mitotic Cells (%) [3]: 50% and 46%
- Population Normal (%) [3]: 100% and 99%
- Population Tubulin-Different-Phenotype (%) [3]: 12% and 5%
- Total Cell Count [3]: 287 and 229
- Population Apoptotic (%) [4]: 37% and 14%
- Population Fragmented Nuclei (%) [4]: 12% and 24%
- Population Healthy Nuclei (%) [4]: 70% and 69%
- Population Hoechst High Intensity Objects (%) [4]: 0%
- Population Membrane Permeable-Phenotype (%) [4]: 2%
- Population Mitochondria Different-Phenotype (%) [4]: 1%
- Population Mitotic Cells (%) [4]: 62% and 85%
- Population Normal (%) [4]: 99% and 100%
- Population Pyknosed Nuclei (%) [4]: 16% and 6%
- Population Tubulin-Different-Phenotype (%) [4]: 10% and 5%
- Total Cell Count [4]: 209 and 225
- Population Apoptotic (%) [5]: 56% and 77%
- Population Fragmented Nuclei (%) [5]: 12% and 14%
- Population Healthy Nuclei (%) [5]: 82% and 73%
- Population Hoechst High Intensity Objects (%) [5]: 0%
- Population Membrane Permeable-Phenotype (%) [5]: 4%
- Population Mitochondria Different-Phenotype (%) [5]: 0%
- Population Mitotic Cells (%) [5]: 43% and 22%
- Population Normal (%) [5]: 100% and 99%
- Population Pyknosed Nuclei (%) [5]: 5% and 12%
- Population Tubulin-Different-Phenotype (%) [5]: 5% and 4%
- Total Cell Count [5]: 309 and 221
- Population Apoptotic (%) [6]: 33% and 40%
- Population Fragmented Nuclei (%) [6]: 16% and 24%
- Population Healthy Nuclei (%) [6]: 76% and 73%
- Population Hoechst High Intensity Objects (%) [6]: 0%
- Population Membrane Permeable-Phenotype (%) [6]: 0% and 2%
- Population Mitochondria Different-Phenotype (%) [6]: 0% and 1%
- Population Mitotic Cells (%) [6]: 66% and 60%
- Population Normal (%) [6]: 100%
- Population Pyknosed Nuclei (%) [6]: 6% and 2%
- Population Tubulin-Different-Phenotype (%) [6]: 11% and 7%
- Total Cell Count [6]: 216 and 234

SMILES: CN(C)CCCNc1ccnc(Nc2cccc(Cl)c2)n1
- Population Apoptotic (%) [1]: 13% and 30%
- Population Fragmented Nuclei (%) [1]: 9% and 15%
- Population Healthy Nuclei (%) [1]: 76% and 67%
- Population Hoechst High Intensity Objects (%) [1]: 0%
- Population Membrane Permeable-Phenotype (%) [1]: 4%
- Population Mitochondria Different-Phenotype (%) [1]: 1%
- Population Mitotic Cells (%) [1]: 86% and 70%
- Population Normal (%) [1]: 99% and 100%
- Population Pyknosed Nuclei (%) [1]: 14% and 16%
- Population Tubulin-Different-Phenotype (%) [1]: 14% and 10%
- Total Cell Count [1]: 249 and 301
- Population Apoptotic (%) [2]: 36% and 44%
- Population Fragmented Nuclei (%) [2]: 23% and 18%
- Population Healthy Nuclei (%) [2]: 65% and 70%
- Population Hoechst High Intensity Objects (%) [2]: 0%
- Population Membrane Permeable-Phenotype (%) [2]: 6% and 3%
- Population Mitochondria Different-Phenotype (%) [2]: 2% and 1%
- Population Mitotic Cells (%) [2]: 63% and 55%
- Population Normal (%) [2]: 99%
- Population Pyknosed Nuclei (%) [2]: 10% and 11%
- Population Tubulin-Different-Phenotype (%) [2]: 32% and 19%
- Total Cell Count [2]: 277 and 316
- Population Apoptotic (%) [3]: 35% and 40%
- Population Fragmented Nuclei (%) [3]: 13% and 19%
- Population Healthy Nuclei (%) [3]: 73% and 66%
- Population Hoechst High Intensity Objects (%) [3]: 0%
- Population Membrane Permeable-Phenotype (%) [3]: 4%
- Population Mitochondria Different-Phenotype (%) [3]: 0% and 2%
- Population Mitotic Cells (%) [3]: 64% and 59%
- Population Normal (%) [3]: 100% and 99%
- Population Pyknosed Nuclei (%) [3]: 13% and 14%
- Population Tubulin-Different-Phenotype (%) [3]: 14% and 13%
- Total Cell Count [3]: 284 and 321
- Population Apoptotic (%) [4]: 30% and 31%
- Population Fragmented Nuclei (%) [4]: 18% and 13%
- Population Healthy Nuclei (%) [4]: 61% and 66%
- Population Hoechst High Intensity Objects (%) [4]: 1% and 2%
- Population Membrane Permeable-Phenotype (%) [4]: 4% and 3%
- Population Mitochondria Different-Phenotype (%) [4]: 3% and 0%
- Population Mitotic Cells (%) [4]: 69% and 68%
- Population Normal (%) [4]: 98% and 97%
- Population Pyknosed Nuclei (%) [4]: 20% and 19%
- Population Tubulin-Different-Phenotype (%) [4]: 32% and 17%
- Total Cell Count [4]: 319 and 392
- Population Apoptotic (%) [5]: 56% and 66%
- Population Fragmented Nuclei (%) [5]: 18% and 25%
- Population Healthy Nuclei (%) [5]: 70% and 65%
- Population Hoechst High Intensity Objects (%) [5]: 0%
- Population Membrane Permeable-Phenotype (%) [5]: 3% and 1%
- Population Mitochondria Different-Phenotype (%) [5]: 0%
- Population Mitotic Cells (%) [5]: 43% and 33%
- Population Normal (%) [5]: 99%
- Population Pyknosed Nuclei (%) [5]: 10% and 9%
- Population Tubulin-Different-Phenotype (%) [5]: 12% and 5%
- Total Cell Count [5]: 314 and 360
- Population Apoptotic (%) [6]: 22% and 29%
- Population Fragmented Nuclei (%) [6]: 17% and 16%
- Population Healthy Nuclei (%) [6]: 66% and 70%
- Population Hoechst High Intensity Objects (%) [6]: 6%
- Population Membrane Permeable-Phenotype (%) [6]: 3% and 2%
- Population Mitochondria Different-Phenotype (%) [6]: 2% and 0%
- Population Mitotic Cells (%) [6]: 77% and 70%
- Population Normal (%) [6]: 93%
- Population Pyknosed Nuclei (%) [6]: 16% and 13%
- Population Tubulin-Different-Phenotype (%) [6]: 33% and 16%
- Total Cell Count [6]: 391 and 463
